Data as given in ChEMBL document CHEMBL2163282, “Discovery and characterization of AZD9272 and AZD6538-Two novel mGluR5 negative allosteric modulators selected for clinical development” (Bioorg Med Chem Lett, 2012).
≈ marks a conversion by molar mass, not a printed value. Calls of active or inactive are those of the source. The rule behind the calls is not given here.

Assays:
[1] = Oral bioavailability in Sprague-Dawley rat at 3 umol/kg; assay type: ADME, organism-based; details: in vivo
In short: (§1)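 Male rats (n = 3) received a single oral dose of 3 µmol/kg. Vehicle was Polyvidon K30 1.7 mg/ml, sodium lauryl sulphate 0.34 mg/ml and glycerin 25.0 mg/ml in water. Plasma levels were measured by liquid–liquid extraction and reversed-phase LC-MS/MS (APCI or ESI).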

[2] = biological target: Metabotropic glutamate receptor 4 (Homo sapiens) (UniProt Q14833); assay: Positive allosteric modulation of mGluR4 assessed as effect on intracellular Ca2+ level up to 30 uM by cell based FLIPR assay; assay type: functional
Sequence of Metabotropic glutamate receptor 4 (Homo sapiens) (Q14833 whole entry): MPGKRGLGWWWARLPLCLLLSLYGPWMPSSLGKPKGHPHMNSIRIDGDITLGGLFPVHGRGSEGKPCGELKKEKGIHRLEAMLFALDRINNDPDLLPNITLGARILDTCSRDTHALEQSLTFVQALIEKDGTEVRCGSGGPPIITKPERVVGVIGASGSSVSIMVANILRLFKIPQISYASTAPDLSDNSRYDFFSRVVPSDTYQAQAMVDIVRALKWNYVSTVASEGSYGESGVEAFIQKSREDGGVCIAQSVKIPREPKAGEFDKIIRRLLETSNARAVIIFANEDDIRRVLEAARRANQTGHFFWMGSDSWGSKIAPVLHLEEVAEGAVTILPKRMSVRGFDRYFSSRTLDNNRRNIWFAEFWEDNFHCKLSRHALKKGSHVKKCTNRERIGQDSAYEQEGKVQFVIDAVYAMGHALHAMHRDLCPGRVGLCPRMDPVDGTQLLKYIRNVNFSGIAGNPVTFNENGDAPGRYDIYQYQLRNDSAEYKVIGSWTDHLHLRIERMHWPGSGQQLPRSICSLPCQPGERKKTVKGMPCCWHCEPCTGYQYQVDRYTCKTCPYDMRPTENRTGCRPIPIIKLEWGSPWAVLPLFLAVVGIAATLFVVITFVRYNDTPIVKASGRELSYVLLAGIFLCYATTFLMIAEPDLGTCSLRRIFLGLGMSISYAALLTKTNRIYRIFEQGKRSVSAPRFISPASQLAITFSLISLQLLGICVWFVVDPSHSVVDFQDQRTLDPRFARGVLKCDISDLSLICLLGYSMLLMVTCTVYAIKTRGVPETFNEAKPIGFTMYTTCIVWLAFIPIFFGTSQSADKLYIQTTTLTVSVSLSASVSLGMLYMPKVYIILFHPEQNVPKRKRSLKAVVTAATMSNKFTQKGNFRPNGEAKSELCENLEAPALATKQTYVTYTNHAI
In short: (§2)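 Each of the seven other mGluR subtypes was tested at concentrations up to 30 µM. Agonist, antagonist and positive allosteric modulator modes were each assessed. Read-out was the change in intracellular Ca2+ on FLIPR.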

[3] = Equilibrium solubility of the compound […]; assay type: physicochemical
In short: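 Solubility was measured by a dried-DMSO rapid-throughput method.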

[4] = biological target: Metabotropic glutamate receptor 4 (Homo sapiens) (UniProt Q14833); assay: Antagonist activity at mGluR4 assessed as effect on intracellular Ca2+ level up to 30 uM by cell based FLIPR assay; assay type: functional; in short: as §2
[5] = biological target: Metabotropic glutamate receptor 8 (Homo sapiens) (UniProt O00222); assay: Positive allosteric modulation of mGluR8 assessed as effect on intracellular Ca2+ level up to 30 uM by cell based FLIPR assay; assay type: functional; in short: as §2
Sequence of Metabotropic glutamate receptor 8 (Homo sapiens) (O00222 whole entry): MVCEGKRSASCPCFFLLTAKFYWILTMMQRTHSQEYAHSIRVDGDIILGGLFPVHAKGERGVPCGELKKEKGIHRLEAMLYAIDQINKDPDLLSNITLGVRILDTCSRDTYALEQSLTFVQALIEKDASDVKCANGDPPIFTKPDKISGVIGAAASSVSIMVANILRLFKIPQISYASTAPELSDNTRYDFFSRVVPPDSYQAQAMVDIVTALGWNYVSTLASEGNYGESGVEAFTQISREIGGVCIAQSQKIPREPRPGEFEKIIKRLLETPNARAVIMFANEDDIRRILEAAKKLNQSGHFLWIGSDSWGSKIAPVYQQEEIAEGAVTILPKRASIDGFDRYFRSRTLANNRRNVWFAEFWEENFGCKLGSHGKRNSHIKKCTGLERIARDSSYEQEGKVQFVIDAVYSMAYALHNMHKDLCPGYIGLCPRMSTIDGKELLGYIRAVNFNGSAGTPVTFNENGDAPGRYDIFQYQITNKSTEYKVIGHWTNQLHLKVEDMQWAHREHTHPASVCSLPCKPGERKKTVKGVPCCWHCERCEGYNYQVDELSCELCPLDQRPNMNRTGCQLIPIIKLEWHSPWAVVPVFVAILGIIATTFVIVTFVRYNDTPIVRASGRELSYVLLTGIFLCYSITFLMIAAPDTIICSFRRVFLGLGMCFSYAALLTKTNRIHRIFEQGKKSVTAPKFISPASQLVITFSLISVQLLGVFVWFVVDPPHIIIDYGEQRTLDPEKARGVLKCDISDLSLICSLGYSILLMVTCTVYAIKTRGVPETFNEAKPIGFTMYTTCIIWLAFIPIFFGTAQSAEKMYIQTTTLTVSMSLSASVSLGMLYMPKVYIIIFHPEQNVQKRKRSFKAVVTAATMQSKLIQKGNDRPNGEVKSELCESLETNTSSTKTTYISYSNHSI

[6] = Clearance in Sprague-Dawley rat at 3 umol/kg, iv; assay type: ADME, organism-based; details: in vivo
In short: (§3)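 Male rats (n = 3) received a single intravenous dose of 3 µmol/kg. Vehicle was 40% w/w dimethylacetamide/40% w/w PEG 400/20% w/w water. Plasma drug was measured after liquid–liquid extraction by reversed-phase LC with APCI or ESI tandem MS.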

[7] = Terminal half life in Sprague-Dawley rat at 3 umol/kg, iv; assay type: ADME, organism-based; details: in vivo, read-out: beta t1/2 (converted); in short: as §3
[8] = biological target: Metabotropic glutamate receptor 8 (Homo sapiens) (UniProt O00222); assay: Antagonist activity at mGluR8 assessed as effect on intracellular Ca2+ level up to 30 uM by cell based FLIPR assay; assay type: functional; in short: as §2
[9] = biological target: Metabotropic glutamate receptor 6 (Homo sapiens) (UniProt O15303); assay: Antagonist activity at mGluR6 assessed as effect on intracellular Ca2+ level up to 30 uM by cell based FLIPR assay; assay type: functional; in short: as §2
[10] = biological target: Metabotropic glutamate receptor 3 (Homo sapiens) (UniProt Q14832); assay: Positive allosteric modulation of mGluR3 assessed as effect on intracellular Ca2+ level up to 30 uM by cell based FLIPR assay; assay type: functional; in short: as §2
Sequence of Metabotropic glutamate receptor 3 (Homo sapiens) (Q14832 23-879 limits assumed): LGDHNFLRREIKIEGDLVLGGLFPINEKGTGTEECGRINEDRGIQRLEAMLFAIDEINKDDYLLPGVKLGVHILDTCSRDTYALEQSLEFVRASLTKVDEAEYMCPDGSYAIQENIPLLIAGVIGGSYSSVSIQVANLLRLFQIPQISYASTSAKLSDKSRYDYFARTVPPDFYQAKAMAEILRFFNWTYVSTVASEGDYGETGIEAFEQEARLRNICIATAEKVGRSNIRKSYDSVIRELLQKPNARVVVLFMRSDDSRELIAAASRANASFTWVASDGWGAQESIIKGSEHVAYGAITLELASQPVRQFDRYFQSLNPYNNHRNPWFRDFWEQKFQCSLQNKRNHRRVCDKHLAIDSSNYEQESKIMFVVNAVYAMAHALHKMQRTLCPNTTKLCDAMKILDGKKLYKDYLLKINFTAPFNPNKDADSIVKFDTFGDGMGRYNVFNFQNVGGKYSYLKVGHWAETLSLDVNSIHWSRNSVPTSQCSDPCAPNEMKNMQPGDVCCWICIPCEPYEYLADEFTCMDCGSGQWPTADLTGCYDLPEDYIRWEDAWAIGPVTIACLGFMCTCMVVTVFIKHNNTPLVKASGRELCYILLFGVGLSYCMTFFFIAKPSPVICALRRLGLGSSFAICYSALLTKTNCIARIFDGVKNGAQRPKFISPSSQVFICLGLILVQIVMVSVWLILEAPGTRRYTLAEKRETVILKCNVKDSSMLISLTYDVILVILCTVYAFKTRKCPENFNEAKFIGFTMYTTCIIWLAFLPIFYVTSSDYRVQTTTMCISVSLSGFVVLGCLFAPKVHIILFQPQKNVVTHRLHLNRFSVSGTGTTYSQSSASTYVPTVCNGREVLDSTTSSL

[11] = biological target: Metabotropic glutamate receptor 2 (Homo sapiens) (UniProt Q14416); assay: Antagonist activity at mGluR2 assessed as effect on intracellular Ca2+ level up to 30 uM by cell based FLIPR assay; assay type: functional; in short: as §2
Sequence of Metabotropic glutamate receptor 2 (Homo sapiens) (Q14416 19-872 limits assumed): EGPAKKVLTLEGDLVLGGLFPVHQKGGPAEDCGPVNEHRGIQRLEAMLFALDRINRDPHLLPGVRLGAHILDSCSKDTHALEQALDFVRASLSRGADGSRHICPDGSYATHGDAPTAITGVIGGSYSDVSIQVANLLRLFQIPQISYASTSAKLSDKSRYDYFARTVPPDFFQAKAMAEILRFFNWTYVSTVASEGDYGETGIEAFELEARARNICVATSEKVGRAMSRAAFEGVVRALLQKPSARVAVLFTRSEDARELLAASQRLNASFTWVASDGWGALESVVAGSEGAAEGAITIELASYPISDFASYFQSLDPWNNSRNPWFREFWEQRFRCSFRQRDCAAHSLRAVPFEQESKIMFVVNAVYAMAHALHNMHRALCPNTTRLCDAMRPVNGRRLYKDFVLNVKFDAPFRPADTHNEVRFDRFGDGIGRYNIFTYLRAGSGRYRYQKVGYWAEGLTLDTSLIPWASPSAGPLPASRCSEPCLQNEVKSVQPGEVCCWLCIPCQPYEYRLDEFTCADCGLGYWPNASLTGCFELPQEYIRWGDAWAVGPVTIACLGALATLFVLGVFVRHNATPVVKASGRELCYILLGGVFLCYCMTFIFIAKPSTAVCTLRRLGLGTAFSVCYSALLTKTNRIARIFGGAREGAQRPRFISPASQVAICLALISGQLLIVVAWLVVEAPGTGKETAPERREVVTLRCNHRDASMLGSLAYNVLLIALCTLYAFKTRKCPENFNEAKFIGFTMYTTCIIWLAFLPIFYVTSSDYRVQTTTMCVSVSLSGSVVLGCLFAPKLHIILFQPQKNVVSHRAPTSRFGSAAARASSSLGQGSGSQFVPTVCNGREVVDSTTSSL

[12] = biological target: T1, Metabotropic glutamate receptor 5 (Homo sapiens, UniProt P41594); assay: Negative allosteric modulation of human recombinant mGluR5 expressed in HEK293 cells expressing GLAST assessed as inhibition of glutamate-stimulated IP accumulation incubated for 10 mins prior to glutamate challenge measured 30 mins post glutamate challenge by scintillation counter in presence of [3H]myo-inositol; assay type: functional, cell-based
[13] = biological target: Metabotropic glutamate receptor 3 (Homo sapiens) (UniProt Q14832); assay: Antagonist activity at mGluR3 assessed as effect on intracellular Ca2+ level up to 30 uM by cell based FLIPR assay; assay type: functional; in short: as §2
[14] = Intrinsic clearance in rat liver microsomes; assay type: ADME, Microsome; details: read-out: CLH
In short: (§4)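 Intrinsic clearance was determined in human or rat microsomes and expressed per min per mg protein.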

[15] = biological target: Metabotropic glutamate receptor 5 (Rattus norvegicus) (UniProt P31424); assay: Negative allosteric modulation of rat recombinant mGluR5 expressed in HEK293 cells expressing GLAST assessed as inhibition of DHPG-induced intracellular Ca2+ level at 0.001 to 3 uM after 30 mins by FLIPR assay; assay type: functional, cell-based
[16] = biological target: Metabotropic glutamate receptor 5 (Rattus norvegicus) (UniProt P31424); assay: (§5) Negative allosteric modulation of rat recombinant mGluR5 expressed in HEK293 cells expressing GLAST assessed as inhibition of DHPG-induced intracellular Ca2+ level after 30 mins by FLIPR assay; assay type: functional, cell-based
In short: (§6)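 Human or rat mGluR5 expressed recombinantly in HEK293 cells that constitutively express the glutamate/aspartate transporter (mGluR5-GHEK). Intracellular Ca2+ rise evoked by DHPG was read on FLIPR. Potency was taken from test-compound inhibition of that response. Mean of 3 separate experiments.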

[17] = biological target: Metabotropic glutamate receptor 5 (Rattus norvegicus, UniProt P31424); assay: as §5; assay type: functional, cell-based; in short: as §6
[18] = biological target: Metabotropic glutamate receptor 2 (Homo sapiens) (UniProt Q14416); assay: Agonist activity at mGluR2 assessed as effect on intracellular Ca2+ level up to 30 uM by cell based FLIPR assay; assay type: functional; in short: as §2
[19] = Cmax in Sprague-Dawley rat at 3 umol/kg, po; assay type: ADME, organism-based; parameters: dose 3 umol/kg, route oral; details: in vivo; in short: as §1
[20] = biological target: Metabotropic glutamate receptor 5 (Rattus norvegicus) (UniProt P31424); assay: Negative allosteric modulation of rat recombinant mGluR5 expressed in HEK293 cells expressing GLAST assessed as inhibition of ATP-induced intracellular Ca2+ level at 10 uM after 30 mins by FLIPR assay; assay type: functional, cell-based
In short: (§7)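 FLIPR intracellular Ca2+ readout in background GHEK cells (HEK293 with glutamate/aspartate transporter, lacking mGluR5), stimulated with 10 µM ATP; test compound at 10 µM to check off-target inhibition.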

[21] = biological target: T1, Metabotropic glutamate receptor 5; assay: Negative allosteric modulation of human recombinant mGluR5 expressed in HEK293 cells expressing GLAST assessed as inhibition of ATP-induced intracellular Ca2+ level at 10 uM after 30 mins by FLIPR assay; assay type: functional, cell-based; in short: as §7
[22] = biological target: T1, Metabotropic glutamate receptor 5; assay: Negative allosteric modulation of human recombinant mGluR5 expressed in HEK293 cells expressing GLAST assessed as inhibition of DHPG-induced intracellular Ca2+ level after 30 mins by FLIPR assay
[23] = biological target: Metabotropic glutamate receptor 7 (Homo sapiens) (UniProt Q14831); assay: Antagonist activity at mGluR7 assessed as effect on intracellular Ca2+ level up to 30 uM by cell based FLIPR assay; assay type: functional; in short: as §2
Sequence of Metabotropic glutamate receptor 7 (Homo sapiens) (Q14831 whole entry): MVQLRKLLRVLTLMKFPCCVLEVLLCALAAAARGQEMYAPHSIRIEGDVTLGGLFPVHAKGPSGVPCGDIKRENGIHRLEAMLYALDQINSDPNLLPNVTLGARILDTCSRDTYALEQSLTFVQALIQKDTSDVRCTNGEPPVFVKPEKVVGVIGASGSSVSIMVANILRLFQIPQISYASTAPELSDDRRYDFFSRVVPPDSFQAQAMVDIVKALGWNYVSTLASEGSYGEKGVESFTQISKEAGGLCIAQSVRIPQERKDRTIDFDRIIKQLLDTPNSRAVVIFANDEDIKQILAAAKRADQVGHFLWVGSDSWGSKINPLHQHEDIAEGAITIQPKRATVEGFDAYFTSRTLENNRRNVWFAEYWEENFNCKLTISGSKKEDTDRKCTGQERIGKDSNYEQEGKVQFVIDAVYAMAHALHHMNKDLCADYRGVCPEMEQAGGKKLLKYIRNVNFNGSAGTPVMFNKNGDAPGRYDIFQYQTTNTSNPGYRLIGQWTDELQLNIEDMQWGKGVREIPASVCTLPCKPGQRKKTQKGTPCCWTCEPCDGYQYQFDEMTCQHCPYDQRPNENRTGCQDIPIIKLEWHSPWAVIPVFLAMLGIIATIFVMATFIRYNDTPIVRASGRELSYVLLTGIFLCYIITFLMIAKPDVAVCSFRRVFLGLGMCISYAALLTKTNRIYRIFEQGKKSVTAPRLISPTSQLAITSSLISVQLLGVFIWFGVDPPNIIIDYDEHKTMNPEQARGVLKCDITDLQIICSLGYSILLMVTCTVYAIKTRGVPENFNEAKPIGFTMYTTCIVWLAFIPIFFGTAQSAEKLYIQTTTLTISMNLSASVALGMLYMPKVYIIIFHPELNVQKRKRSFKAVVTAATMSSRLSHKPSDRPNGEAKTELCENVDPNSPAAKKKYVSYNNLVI

[24] = biological target: T1, Metabotropic glutamate receptor 5; assay: Negative allosteric modulation of human recombinant mGluR5 expressed in HEK293 cells expressing GLAST assessed as inhibition of DHPG-induced intracellular Ca2+ level at 0.001 to 3 uM after 30 mins by FLIPR assay; assay type: functional, cell-based
[25] = biological target: T1, Metabotropic glutamate receptor 5; assay: Noncompetitive inhibition of human mGluR5 expressed in HEK cells assessed as inhibition of DHPG-induced intracellular Ca2+ level at 10 to 300 nM after 30 mins by FLIPR assay; assay type: functional, cell-based; details: HEK293
In short: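 Human mGluR5-GHEK cells on FLIPR: DHPG concentration–response curves run at increasing modulator concentrations, intracellular Ca2+ read-out; shifts in DHPG potency and maximal response evaluated for non-competitive interaction.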

[26] = Intrinsic clearance in human liver microsomes; assay type: ADME, Microsome; details: read-out: CLH; in short: as §4
[27] = biological target: Metabotropic glutamate receptor 4 (Homo sapiens) (UniProt Q14833); assay: Agonist activity at mGluR4 assessed as effect on intracellular Ca2+ level up to 30 uM by cell based FLIPR assay; assay type: functional; in short: as §2
[28] = biological target: Metabotropic glutamate receptor 1 (Homo sapiens) (UniProt Q13255); assay: Agonist activity at mGluR1 assessed as effect on intracellular Ca2+ level up to 30 uM by cell based FLIPR assay; assay type: functional; in short: as §2
[29] = biological target: Metabotropic glutamate receptor 7 (Homo sapiens) (UniProt Q14831); assay: Agonist activity at mGluR7 assessed as effect on intracellular Ca2+ level up to 30 uM by cell based FLIPR assay; assay type: functional; in short: as §2
[30] = Ratio of drug level in brain to plasma of Sprague-Dawley rat at 3 umol/kg, po; assay type: ADME; details: read-out: BPR
In short: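 Rats were given an oral dose of 3 µmol/kg. Total brain exposure was compared with plasma exposure to give a brain-to-plasma ratio.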

bioavailability [1] [%]	Activity [2] [%]	solubility [3] [µM]	inhibition [4] [%]	Activity [5] [%]	clearance [6] [mL/min/kg]	half-life [7] [h]	inhibition [8] [%]	inhibition [9] [%]	Activity [10] [%]	inhibition [11] [%]	IC50 [12] [nM]	inhibition [12]	inhibition [13] [%]	microsomal CLint [14] [µL/min/mg]	inhibition [15] [%]	inhibition [16]	IC50 [17] [nM]	Activity [18] [%]	Cmax [19] [nM]	SMILES	also measured
46	< 50	16.1 (≈ 4.69 µg/mL)	< 50	< 50	4	5.6	< 50	< 50	< 50	< 50	51	Dose-dependent effect	< 50	6	100	Dose-dependent effect	3.2	< 50	500	N#Cc1ccc(-c2noc(-c3cc(F)cc(C#N)c3)n2)nc1	inhibition [20]: inactive; inhibition [21]: inactive; IC50 [22]: 13.4 nM; inhibition [23]: < 50%; inhibition [24]: 100%; inhibition [25]: Active; microsomal CLint [26]: 3 µL/min/mg; Activity [27]: < 50%; Activity [28]: < 50%; Activity [29]: < 50%; Kp [30]: 1
56	< 50	4.2 (≈ 1.19 µg/mL)	< 50	< 50	5.17	2.5	< 50	< 50	< 50	< 50	26	Dose-dependent effect	< 50	10	100	Dose-dependent effect	2.6	< 50	460	N#Cc1cc(F)cc(-c2nc(-c3ccc(F)cn3)no2)c1	inhibition [20]: inactive; inhibition [21]: inactive; IC50 [22]: 7.6 nM; inhibition [23]: < 50%; inhibition [24]: 100%; inhibition [25]: Active; microsomal CLint [26]: 13.5 µL/min/mg; Activity [27]: < 50%; Activity [28]: < 50%; Activity [29]: < 50%; Kp [30]: 1
